Experimental data from different studies.
Each line is one published result; the experiments were not run side by side.
Target: Calcium/calmodulin-dependent protein kinase kinase 2 (CAMKK2, Homo sapiens, UniProt Q96RR4)

SMILES	test	setting	endpoint	value
Cc1nn(C)cc1-c1nc2c(N3CCN(Cc4ccc(Cl)cc4)CC3)c(Cl)cnc2[nH]1	binding, competition with immobilised ligand	1 µM	remaining binding	100%
Nc1ncc(-c2nc(N3CCOCC3)nc(N3CCOCC3)n2)c(C(F)F)n1	binding, competition with immobilised ligand	10 µM	remaining binding	65%
Cn1cc(-c2cccc(N3CCc4c(sc5c4CC(C)(C)C5)C3=O)c2CO)cc(Nc2ccncn2)c1=O	enzyme activity, inhibitor	1 µM	inhibition	-7%
COc1ncccc1-c1cnn2ccc(N3CCN(C(=O)OC(C)C)CC3)nc12	binding, competition with immobilised ligand	1 µM	remaining binding	88%
CC(C)(C)c1cc(C=C(C#N)C#N)cc(Br)c1O	enzyme activity, inhibitor	0.5 µM	remaining activity	92.5%
N#CC1(c2ccccn2)CCN(Cc2cc(C(=O)O)c(=O)n3ccccc23)CC1	cell-free assay, competition with immobilised ligand	1 µM	remaining binding	100%
O=c1[nH]c2ccccc2n1C1CCN(Cc2ccc(-c3[nH]c4cc5ncnc5cc4nc3-c3ccccc3)cc2)CC1	cell-free assay	0.5 µM	remaining signal	112%
Cn1cncc1[C@](O)(COc1ccc(C#N)cc1-c1ccc(OC(F)(F)F)cc1)c1ccc(C#N)cc1	cell-free assay, competition with immobilised ligand	1 µM	remaining binding	100%
